Reference: ChEMBL document CHEMBL5252510, “A Novel Potent Oral Series of VEGFR2 Inhibitors Abrogate Tumor Growth by Inhibiting Angiogenesis” (J Med Chem, 2016)
Activity calls are given as the source filed them. The calls are words filed in the database; no cut-off is given here.

Legend:
[1] = Antitumor activity against rat BN472 cell implanted in Brown-Norway rat assessed as T/C ratio at 1 mg/kg, po administered once every 2 days measured upto 14 days; type: functional; details: time <= 14 day
In short: (§1)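 Female Brown-Norway rats (160-180 g) given 3 mm³ BN472 tumor fragments in mammary fat pads; at about 200 mm², randomized into groups of 7-8 and dosed orally with compound or PEG300 vehicle over 14 days; tumor growth followed, T/C computed; significance by 2-way RM-ANOVA.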

[2] = Antitumor activity against rat BN472 cell implanted in Brown-Norway rat assessed as T/C ratio at 1 mg/kg, po qd measured upto 14 days; type: functional; details: time <= 14 day; in short: as §1
Mus musculus [3] = species: Mus musculus; test: Antiangiogenic activity in C57BL/6jNpa mouse harbouring mouse B16-BL6 cells assessed as reduction in iAUEC level by measuring T/C ratio measured after 3 days by DCE-MRI assay; type: functional; details: time 3 day
In short: (§2)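 C57BL/6JNpa mice bearing B16/BL6 cervical lymph-node metastases, at least 8 per group, anaesthetized and given contrast agent; DCE-MRI Ktrans and iAUEC (permeability) and Vp (plasma volume) measured before and again after daily treatment; change per mouse recorded, mean ± SEM, one-way ANOVA with Holm-Sidak comparisons versus vehicle.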

B16-BL6 [4] = test: Antitumor activity against mouse B16-BL6 cells implanted in C57BL/6jNpa mouse assessed as primary tumor growth inhibition by measuring T/C ratio at 3 mg/kg, po qd administered once every 2 days started on day 7 post implantation measured after 21 days; type: functional; details: time 7-21 day
In short: (§3)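 Female C57BL/6JNpa mice, 50000 B16/BL6 cells intradermally in both ear pinnae; primary tumor area (mm²) imaged days 7, 14, 21; randomized day 7 into groups of 5-6, oral dosing in PEG200 or PEG300 vehicle daily (or every 2 days) for 14 days; day 21 cervical lymph nodes weighed, metastasis lysates assayed for TIE-2 by ELISA; T/C ratios.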

Mus musculus [5] = species: Mus musculus; test: Antiangiogenic activity in C57BL/6jNpa mouse harbouring mouse B16-BL6 cells assessed as reduction in iAUEC level measured after 3 days by DCE-MRI assay relative to control; type: functional; set-up: scale not given: the % may be the effect or the level left; details: time 3 day; in short: as §2
B16-BL6 [6] = test: Antitumor activity against mouse B16-BL6 cells implanted in C57BL/6jNpa mouse assessed as metastatic tumor growth inhibition at 3 mg/kg, po qd administered once every 2 days started on day 7 post implantation measured after 21 days relative to control; type: functional, organism-based; details: time 7-21 day; in short: as §3
Mus musculus [7] = species: Mus musculus; test: Antiangiogenic activity in C57BL/6jNpa mouse harbouring mouse B16-BL6 cells assessed as reduction in tumor plasma volume measured after 3 days by DCE-MRI assay relative to control; type: functional; set-up: scale not given: the % may be the effect or the level left; details: time 3 day; in short: as §2
B16-BL6 [8] = test: Antitumor activity against mouse B16-BL6 cells implanted in C57BL/6jNpa mouse assessed as primary tumor growth inhibition at 3 mg/kg, po qd administered every 2 days started on day 7 post implantation measured after 21 days; type: functional, organism-based; details: time 7-21 day; in short: as §3
BN472 cell [9] = test: Antitumor activity against rat BN472 cell implanted in Brown-Norway rat assessed as reduction in perfused blood vessels at 3 mg/kg, po qd measured upto 14 days by Hoechst staining based microscopic analysis; type: functional, organism-based; details: time <= 14.0 day
In short: (§4)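 BN472-bearing Brown-Norway rats dosed orally; Hoechst dye i.v. shortly before sacrifice to mark perfused vessels; tumors cryosectioned at 10 micron, blocked in 10 % goat serum/0.1 % Triton X-100, stained with rabbit anti-Ki67 (1:200) or anti-caspase 3 (1:10) and fluorescent secondary antibodies; fluorescence microscopy.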

BN472 cell [10] = test: Antitumor activity against rat BN472 cell implanted in Brown-Norway rat assessed as reduction in cell growth at 3 mg/kg, po qd measured upto 14 days by Ki67 staining based microscopic analysis; type: functional, organism-based; details: time <= 14.0 day; in short: as §4
BN472 cell [11] = test: Induction of apoptosis in rat BN472 cell implanted in Brown-Norway rat assessed as effect on caspase 3 level at 3 mg/kg, po qd measured upto 14 days by microscopic analysis; type: functional, organism-based; details: time <= 14.0 day
In short: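 BN472 fragments were grown in mammary fat pads of female Brown-Norway rats and dosed orally for 14 days. Hoechst dye was given i.v. 2 min before sacrifice. Excised tumors were cut as 10 micron frozen sections, blocked with 10 % normal goat serum/0.1 % Triton X-100 and stained with rabbit anti-rat caspase 3 (1:10), then a TRITC or FITC secondary. Read by fluorescence microscopy.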

B16-BL6 [12] = test: Antitumor activity against mouse B16-BL6 cells implanted in C57BL/6jNpa mouse assessed as primary tumor growth inhibition by measuring T/C ratio at 1 mg/kg, po qd administered every 2 days started on day 7 post implantation measured after 21 days; type: functional; details: time 7-21 day; in short: as §3
[13] = molecular target: RAF proto-oncogene serine/threonine-protein kinase (Homo sapiens) (UniProt P04049); test: Inhibition of human recombinant GST-fused cRAF expressed in baculovirus expression system using poly-Glu-Tyr (4:1) as substrate measured after 10 mins in presence of gamma-[33P]-ATP by scintillation counting analysis
Chain of RAF proto-oncogene serine/threonine-protein kinase (Homo sapiens) (P04049 whole entry, the tested form may be a part): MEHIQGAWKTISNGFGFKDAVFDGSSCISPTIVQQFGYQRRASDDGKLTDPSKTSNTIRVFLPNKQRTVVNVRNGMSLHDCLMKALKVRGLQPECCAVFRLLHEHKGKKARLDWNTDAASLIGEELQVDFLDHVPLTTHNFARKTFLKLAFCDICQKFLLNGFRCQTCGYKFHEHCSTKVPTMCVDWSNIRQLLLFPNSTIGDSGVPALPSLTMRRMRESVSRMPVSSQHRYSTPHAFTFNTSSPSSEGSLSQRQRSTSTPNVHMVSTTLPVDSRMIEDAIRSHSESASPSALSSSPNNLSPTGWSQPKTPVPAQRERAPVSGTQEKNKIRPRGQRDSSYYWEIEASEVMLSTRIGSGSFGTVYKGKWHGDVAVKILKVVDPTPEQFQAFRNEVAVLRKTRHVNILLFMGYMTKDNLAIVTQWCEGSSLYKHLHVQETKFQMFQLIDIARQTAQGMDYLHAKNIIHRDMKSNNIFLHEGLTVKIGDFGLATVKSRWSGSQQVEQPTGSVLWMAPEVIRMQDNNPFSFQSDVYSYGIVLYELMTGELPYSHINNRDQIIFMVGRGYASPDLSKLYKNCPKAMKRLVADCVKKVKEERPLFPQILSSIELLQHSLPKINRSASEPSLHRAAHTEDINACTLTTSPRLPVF
In short: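 GST-fused kinase domains were expressed in baculovirus and purified on glutathione-Sepharose. 10 min at ambient temperature, stopped with EDTA. Filter binding and scintillation counting. IC50 by linear regression of percent inhibition.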

[14] = Dose normalized AUC(0 to infinity) in OFA rat at 25 mg/kg, po measured upto 24 hrs by HPLC/UV analysis; type: ADME, organism-based; details: in vivo
In short: (§5)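 Female OFA rats, femoral artery/vein catheterized and recovered 96 h. Oral gavage of a micronized suspension in 0.5 % carboxymethyl cellulose at 25 or 3 mg/kg. Bioavailability taken against femoral-vein iv dosing. Plasma sampled 5 min–24 h (9 time points).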

[15] = Clearance in OFA rat at 2.5 mg/kg, iv measured upto 24 hrs by HPLC/UV analysis; type: ADME, organism-based; details: in vivo
In short: (§6)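 Catheters were placed in the femoral artery and vein of female OFA rats, followed by 96 h recovery. IV doses went into the femoral vein: 2.5 mg/kg in ethanol/dimethylisosorbide/PEG400/5 % glucose (10/15/35/40), or 1 mg/kg in NMP/PEG200 (30:70). Plasma samples at 5, 15, 30 min and 1, 2, 4, 6, 8, 24 h. Parameters reported over 24 h. n=2–4.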

[16] = Half life in OFA rat at 3 mg/kg, po measured upto 24 hrs by HPLC/UV analysis; type: ADME, organism-based; details: in vivo; in short: as §5
[17] = Volume of distribution at steady state in OFA rat at 1 mg/kg, iv measured upto 24 hrs by HPLC/UV analysis; type: ADME, organism-based; details: in vivo, read-out: Vdss
In short: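 Female OFA rats with femoral artery and vein catheters, 96 h recovery. IV into femoral vein: 2.5 mg/kg in ethanol/dimethylisosorbide/PEG400/D5W (10/15/35/40) or 1 mg/kg in NMP/PEG200 (30:70). Plasma sampled at 5, 15, 30 min, 1, 2, 4, 6, 8, 24 h; drug measured by HPLC (UV or MS-MS stated); parameters dose normalized, n=2-4.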

[18] = Clearance in OFA rat at 1 mg/kg, iv measured upto 24 hrs by HPLC/UV analysis; type: ADME, organism-based; details: in vivo; in short: as §6
[19] = Tmax in OFA rat at 3 mg/kg, po measured upto 24 hrs by HPLC/UV analysis; type: ADME, organism-based; details: in vivo; in short: as §5
[20] = Half-life in OFA rat at 1 mg/kg, iv measured upto 24 hrs by HPLC/UV analysis; type: ADME, organism-based; details: in vivo; in short: as §6
[21] = Dose normalized Cmax in OFA rat at 3 mg/kg, po measured upto 24 hrs by HPLC/UV analysis; type: ADME, organism-based; details: in vivo; in short: as §5

Nc1nccc(Oc2ccc3c(C(=O)Nc4ccc(F)c(C(F)(F)F)c4)cccc3c2)n1
T/C [1]: 0.176
T/C [2]: 0.028
T/C (Mus musculus [3]): 0.34
T/C (B16-BL6 [4]): 0.39
Activity (Mus musculus [5]): 65%
Activity (B16-BL6 [6]): Active
Activity (Mus musculus [7]): 65%
Activity (B16-BL6 [8]): Active
Activity (BN472 cell [9]): Active
Activity (BN472 cell [10]): Active
Activity (BN472 cell [11]): Active
T/C (B16-BL6 [12]): 0.6

Nc1nccc(Oc2ccc3c(C(=O)Nc4cccc(C(F)(F)F)c4)cccc3c2)n1
inhibition [13]: Active
AUC/dose [14]: 1.22 µmol·h/L
clearance [15]: 11 mL/min/kg

O=C(Nc1cccc(C(F)(F)F)c1)c1cccc2cc(Oc3cc(CO)ncn3)ccc12 [BFH-772]
half-life [16]: 4.1 h
Vd [17]: 0.63 L/kg
clearance [18]: 3 mL/min/kg
Tmax [19]: 2 h
half-life [20]: 2.5 h
Cmax/dose [21]: 1570 nM
